Data on two compounds can be found in ChEMBL document CHEMBL5154815, “A Series of Substituted Bis-Aminotriazines Are Activators of the Natriuretic Peptide Receptor C” (J Med Chem, 2022).

A word on the EC50: it is the concentration needed to bring the measured effect to its halfway point. For orientation: IC50 means the concentration that inhibits the measured activity by half. Usually Kd stands for a measure of binding affinity in units of concentration. For orientation: solubility means how much of the substance goes into solution per volume. A low value points to a poorly soluble substance.

Molecules are shown by their SMILES. The source made the active and inactive calls. The calls are words filed in the database; no cut-off is given here.

In data set [1] the target is T1, Atrial natriuretic peptide receptor 2 (Homo sapiens) (UniProt P20594).
T1 sequence (whole entry): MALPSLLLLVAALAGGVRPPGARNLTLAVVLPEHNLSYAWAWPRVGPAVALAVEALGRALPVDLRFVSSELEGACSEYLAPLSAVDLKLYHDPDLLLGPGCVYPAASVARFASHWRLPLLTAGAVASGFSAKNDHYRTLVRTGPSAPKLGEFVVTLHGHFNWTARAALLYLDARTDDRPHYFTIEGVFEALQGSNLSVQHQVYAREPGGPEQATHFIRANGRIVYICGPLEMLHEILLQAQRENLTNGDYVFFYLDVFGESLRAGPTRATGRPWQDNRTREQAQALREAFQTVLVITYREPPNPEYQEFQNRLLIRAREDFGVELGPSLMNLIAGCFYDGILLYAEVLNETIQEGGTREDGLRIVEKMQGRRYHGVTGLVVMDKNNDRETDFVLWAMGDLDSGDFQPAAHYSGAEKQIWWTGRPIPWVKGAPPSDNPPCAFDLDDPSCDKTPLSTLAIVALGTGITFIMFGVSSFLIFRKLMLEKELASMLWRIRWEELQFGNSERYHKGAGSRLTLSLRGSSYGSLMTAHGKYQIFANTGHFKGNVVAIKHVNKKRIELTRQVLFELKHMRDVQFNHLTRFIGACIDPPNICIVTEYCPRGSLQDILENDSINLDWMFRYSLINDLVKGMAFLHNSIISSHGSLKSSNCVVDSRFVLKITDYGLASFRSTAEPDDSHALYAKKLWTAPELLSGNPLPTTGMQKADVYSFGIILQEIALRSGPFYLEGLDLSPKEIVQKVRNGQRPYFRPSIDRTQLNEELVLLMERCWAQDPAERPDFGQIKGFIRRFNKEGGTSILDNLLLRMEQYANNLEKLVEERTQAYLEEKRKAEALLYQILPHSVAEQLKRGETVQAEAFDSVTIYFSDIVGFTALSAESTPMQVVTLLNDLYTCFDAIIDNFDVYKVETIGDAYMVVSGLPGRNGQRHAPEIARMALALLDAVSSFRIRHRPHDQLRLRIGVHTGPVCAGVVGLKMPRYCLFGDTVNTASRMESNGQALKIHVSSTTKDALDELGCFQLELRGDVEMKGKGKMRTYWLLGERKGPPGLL
Description: Agonist activity at NPRB in human HeLa cells assessed as increased cGMP formation at 1 uM incubated for 30 mins in presence of IBMX by ELISA. The format is cell-based. The settings on record: filed as agonist. In short, it runs like this:
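HeLa cells grown in high-glucose DMEM with 10% heat-inactivated bovine serum, penicillin and streptomycin at 5% CO2. Medium was changed on the assay day, then cells equilibrated 4 h. ANP, CNP and cANF4–23 (1 μM) or test compounds (10 μM) were added with IBMX (1 mM) for 30 min. Lysis used 1% Triton-X/0.1 M HCl. Supernatant cGMP was read by ELISA and normalized to BCA protein; points are independent biological replicates.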
(In general: In an ELISA, binding on a coated surface is turned into a signal by an enzyme label.)

Data set [2] can be described thus: Stability of compound in pooled human plasma assessed as half life measured upto 120 mins by LC/MS/MS analysis. As to conditions: 2 h.
For data set [3], the target named is T2, Atrial natriuretic peptide receptor 3 (Rattus norvegicus, UniProt P41740).
T2 sequence (P41740 whole entry): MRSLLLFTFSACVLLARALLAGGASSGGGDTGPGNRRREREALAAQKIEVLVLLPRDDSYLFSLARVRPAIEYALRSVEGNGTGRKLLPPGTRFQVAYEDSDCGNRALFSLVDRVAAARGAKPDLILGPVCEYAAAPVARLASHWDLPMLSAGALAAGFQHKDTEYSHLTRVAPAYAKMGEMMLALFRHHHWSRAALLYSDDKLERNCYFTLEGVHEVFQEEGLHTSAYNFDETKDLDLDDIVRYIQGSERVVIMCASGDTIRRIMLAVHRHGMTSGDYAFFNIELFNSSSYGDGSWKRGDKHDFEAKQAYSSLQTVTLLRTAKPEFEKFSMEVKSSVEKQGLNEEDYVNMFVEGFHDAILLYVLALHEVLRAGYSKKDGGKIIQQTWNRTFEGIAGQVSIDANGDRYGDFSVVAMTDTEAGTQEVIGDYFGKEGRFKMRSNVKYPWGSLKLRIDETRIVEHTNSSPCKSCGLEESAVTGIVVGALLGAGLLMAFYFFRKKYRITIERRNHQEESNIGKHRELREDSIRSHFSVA
As to the kind of experiment: Agonist activity at NPRC in rat aorta assessed as vasorelaxation by Organ bath assay. The format is tissue-based.

For data set [4] the following is noted: rat, hepatocytes, 20 min, 1 µM.
Data set [5] is described as follows: Stability in Sprague-Dawley rat hepatocytes assessed as clearance per […] at 1 uM after 20 mins by LC-MS/MS analysis. The class given is ADME, cell-based, Hepatocyte.
Data set [6] addresses T3, Cytochrome P450 3A4 (Homo sapiens, UniProt P08684). Description: Inhibition of CYP3A4 in human liver microsomes using midazolam as a substrate preincubated for 10 mins followed by NADPH addition and measured after 20 mins by LC/MS/MS analysis.
For data set [7], the target named is T4, Atrial natriuretic peptide receptor 3 (Homo sapiens, UniProt P17342).
T4 sequence (P17342 whole entry): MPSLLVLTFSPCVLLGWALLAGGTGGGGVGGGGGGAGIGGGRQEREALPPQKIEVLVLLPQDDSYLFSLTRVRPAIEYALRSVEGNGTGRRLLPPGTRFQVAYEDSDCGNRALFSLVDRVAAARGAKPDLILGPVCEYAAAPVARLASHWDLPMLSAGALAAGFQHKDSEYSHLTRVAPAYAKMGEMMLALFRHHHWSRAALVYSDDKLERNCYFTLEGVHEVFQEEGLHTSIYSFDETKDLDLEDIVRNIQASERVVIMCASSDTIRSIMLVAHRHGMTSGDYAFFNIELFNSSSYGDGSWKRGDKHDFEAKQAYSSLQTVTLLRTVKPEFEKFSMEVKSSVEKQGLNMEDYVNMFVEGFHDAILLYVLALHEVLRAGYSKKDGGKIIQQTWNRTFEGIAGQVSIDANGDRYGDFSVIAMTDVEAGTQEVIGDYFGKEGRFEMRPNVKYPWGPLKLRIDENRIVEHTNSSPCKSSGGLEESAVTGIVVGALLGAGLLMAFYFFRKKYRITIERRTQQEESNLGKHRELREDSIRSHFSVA
As to the kind of experiment: Binding affinity to CM5 sensor chip immobilized human NPR-C (27 to 541 residues) assessed as dissociation constant by surface plasmon resonance analysis. In general terms: Surface plasmon resonance follows binding to a sensor surface in real time, without labels.

Data set [8] is described as follows: Permeability of the compound in PBS at pH 7.4 incubated for 5 hrs by LC/MS based PAMPA assay. As to conditions: pH 7.4, 5 h. In general terms: PAMPA measures passive passage across an artificial lipid membrane.
A short description of data set [9]: Solubility of compound in PBS at 10 mM after 3 hrs by UV analysis. As to conditions: buffer, 10000 µM.
The target of data set [10] is T2, Atrial natriuretic peptide receptor 3. As to the kind of experiment: Agonist activity at NPRC in rat small mesenteric arteries assessed as vasorelaxation by Organ bath assay. The class given is tissue-based, Artery.
Another data set concerns the target T5, Cytochrome P450 2C8 (Homo sapiens, UniProt P10632).
T5 sequence (P10632 whole entry): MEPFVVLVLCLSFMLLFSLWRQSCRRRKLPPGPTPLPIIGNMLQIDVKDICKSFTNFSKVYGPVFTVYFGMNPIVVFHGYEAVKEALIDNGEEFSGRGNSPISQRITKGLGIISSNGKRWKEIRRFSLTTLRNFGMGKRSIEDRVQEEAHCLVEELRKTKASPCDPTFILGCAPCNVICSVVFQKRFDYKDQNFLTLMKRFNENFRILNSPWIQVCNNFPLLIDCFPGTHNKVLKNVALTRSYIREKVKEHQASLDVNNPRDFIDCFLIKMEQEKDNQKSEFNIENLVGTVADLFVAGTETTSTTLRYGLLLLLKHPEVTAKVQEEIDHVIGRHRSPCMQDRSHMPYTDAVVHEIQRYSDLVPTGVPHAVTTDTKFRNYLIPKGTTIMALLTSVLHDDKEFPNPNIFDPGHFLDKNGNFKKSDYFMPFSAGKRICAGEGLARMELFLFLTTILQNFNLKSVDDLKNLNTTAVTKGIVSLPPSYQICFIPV
As to the kind of experiment: Inhibition of CYP2C8 in human liver microsomes using amodiaquine as a substrate preincubated for 10 mins followed by NADPH addition and measured after 10 mins by LC/MS/MS analysis.

Data set [11] concerns the target T3, Cytochrome P450 3A4. As to the kind of experiment: Inhibition of CYP3A4 in human liver microsomes using testosterone as a substrate preincubated for 10 mins followed by NADPH addition and measured after 10 mins by LC/MS/MS analysis.
Another data set addresses Cytochrome P450 2C9 (Homo sapiens, UniProt P11712). As to the kind of experiment: Inhibition of CYP2C9 in human liver microsomes using diclofenac as substrate preincubated for 10 mins followed by NADPH addition and measured after 10 mins by LC/MS/MS analysis.
The nature of data set [12]: Protein binding in human plasma by equilibrium dialysis assay.
The target of a further data set is T6, Cytochrome P450 1A2 (Homo sapiens, UniProt P05177).
T6 sequence (P05177 whole entry): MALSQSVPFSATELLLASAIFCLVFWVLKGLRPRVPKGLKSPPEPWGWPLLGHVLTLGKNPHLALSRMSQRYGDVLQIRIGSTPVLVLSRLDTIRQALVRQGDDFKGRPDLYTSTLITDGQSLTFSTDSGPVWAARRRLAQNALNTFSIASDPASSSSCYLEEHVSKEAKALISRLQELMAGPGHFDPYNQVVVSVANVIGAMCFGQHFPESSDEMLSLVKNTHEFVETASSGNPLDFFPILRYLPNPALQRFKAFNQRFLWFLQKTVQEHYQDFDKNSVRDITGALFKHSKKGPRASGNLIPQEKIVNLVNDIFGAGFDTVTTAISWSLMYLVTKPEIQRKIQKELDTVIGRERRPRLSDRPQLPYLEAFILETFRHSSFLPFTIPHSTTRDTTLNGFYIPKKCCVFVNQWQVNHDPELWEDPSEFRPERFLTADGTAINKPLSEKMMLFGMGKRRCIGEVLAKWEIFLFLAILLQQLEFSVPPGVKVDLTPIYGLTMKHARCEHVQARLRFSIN
As to the kind of experiment: Inhibition of CYP1A2 in human liver microsomes using phenacetin as substrate preincubated for 10 mins followed by NADPH addition and measured after 10 mins by LC/MS/MS analysis.

The target in a further data set is Cytochrome P450 2C19 (Homo sapiens, UniProt P33261). As to the kind of experiment: Inhibition of CYP2C19 in human liver microsomes using S-mephenytoin as substrate preincubated for 10 mins followed by NADPH addition and measured after 20 mins by LC/MS/MS analysis.
Sequence of Cytochrome P450 2C19 (P33261 whole entry): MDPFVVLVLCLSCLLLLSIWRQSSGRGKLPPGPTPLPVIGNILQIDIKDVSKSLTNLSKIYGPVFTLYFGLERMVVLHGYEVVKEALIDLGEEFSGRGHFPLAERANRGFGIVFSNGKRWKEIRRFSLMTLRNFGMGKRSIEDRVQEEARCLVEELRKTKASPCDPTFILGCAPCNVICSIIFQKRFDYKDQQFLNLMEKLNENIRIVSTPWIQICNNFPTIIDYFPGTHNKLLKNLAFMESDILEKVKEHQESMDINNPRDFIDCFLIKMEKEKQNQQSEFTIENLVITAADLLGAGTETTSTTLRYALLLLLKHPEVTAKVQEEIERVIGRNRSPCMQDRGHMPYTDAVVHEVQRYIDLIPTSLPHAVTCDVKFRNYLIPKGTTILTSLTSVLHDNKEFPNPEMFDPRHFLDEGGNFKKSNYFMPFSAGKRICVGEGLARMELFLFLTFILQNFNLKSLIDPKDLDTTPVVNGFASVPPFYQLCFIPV

T3 sequence (P08684 whole entry): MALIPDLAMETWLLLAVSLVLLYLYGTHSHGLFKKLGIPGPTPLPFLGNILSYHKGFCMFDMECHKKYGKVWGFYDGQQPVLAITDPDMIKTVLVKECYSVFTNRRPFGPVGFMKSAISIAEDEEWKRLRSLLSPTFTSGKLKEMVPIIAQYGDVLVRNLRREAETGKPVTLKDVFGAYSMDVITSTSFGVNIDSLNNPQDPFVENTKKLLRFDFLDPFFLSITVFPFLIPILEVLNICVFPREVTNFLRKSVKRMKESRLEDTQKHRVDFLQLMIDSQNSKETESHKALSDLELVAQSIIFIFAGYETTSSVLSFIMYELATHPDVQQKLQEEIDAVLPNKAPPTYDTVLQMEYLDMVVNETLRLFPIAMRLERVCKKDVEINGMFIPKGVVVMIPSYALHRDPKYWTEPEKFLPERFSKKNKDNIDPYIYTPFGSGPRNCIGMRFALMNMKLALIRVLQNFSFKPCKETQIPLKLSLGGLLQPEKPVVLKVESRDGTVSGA
Sequence of Cytochrome P450 2C9 (P11712 whole entry): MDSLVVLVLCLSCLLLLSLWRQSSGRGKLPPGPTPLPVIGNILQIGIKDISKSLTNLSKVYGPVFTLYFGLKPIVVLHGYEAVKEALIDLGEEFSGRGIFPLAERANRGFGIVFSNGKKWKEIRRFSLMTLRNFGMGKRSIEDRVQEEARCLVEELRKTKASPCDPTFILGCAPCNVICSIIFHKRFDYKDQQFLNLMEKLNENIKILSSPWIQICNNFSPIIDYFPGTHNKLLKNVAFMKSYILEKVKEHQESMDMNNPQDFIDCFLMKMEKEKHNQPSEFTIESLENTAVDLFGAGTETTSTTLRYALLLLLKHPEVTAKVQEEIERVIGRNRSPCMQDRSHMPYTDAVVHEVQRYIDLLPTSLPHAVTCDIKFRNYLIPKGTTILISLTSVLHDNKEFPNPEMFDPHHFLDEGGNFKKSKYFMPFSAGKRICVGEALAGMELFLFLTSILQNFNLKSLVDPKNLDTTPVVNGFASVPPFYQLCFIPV

On to `CC[C@H](C)[C@@H]1NC(=O)[C@H](CCCNC(=N)N)NC(=O)[C@H](CC(=O)O)NC(=O)[C@H](CCSC)NC(=O)[C@H](CCCNC(=N)N)NC(=O)CNC(=O)CNC(=O)[C@H](Cc2ccccc2)NC(=O)[C@@H](NC(=O)[C@H](CO)NC(=O)[C@H](CO)NC(=O)[C@H](CCCNC(=N)N)NC(=O)[C@H](CCCNC(=N)N)NC(=O)[C@H](CC(C)C)NC(=O)[C@@H](N)CO)CSSC[C@@H](C(=O)N[C@@H](CC(N)=O)C(=O)N[C@@H](CO)C(=O)N[C@@H](Cc2ccccc2)C(=O)N[C@@H](CCCNC(=N)N)C(=O)N[C@@H](Cc2ccc(O)cc2)C(=O)O)NC(=O)CNC(=O)[C@H](CC(C)C)NC(=O)CNC(=O)[C@H](CO)NC(=O)[C@H](CCC(N)=O)NC(=O)[C@H](C)NC(=O)CNC1=O`, for which, in [1], the result was Active.
Consider `CC(=O)Nc1ccc(Nc2ncnc(N[C@@H](CC(C)C)C(=O)O)n2)cc1`, for which the t1/2 was more than 60 min in data set [2] and 216.8 min in data set [4]. The EC50 in data set [3] is 6.2 µM; in [10] it was 22.2 µM. Also, in [5], the CLH is less than 6.4 µL/min. The IC50 against Cytochrome P450 3A4 [6], at Cytochrome P450 2C8, against Cytochrome P450 3A4 [11], on Cytochrome P450 2C9, against Cytochrome P450 1A2 and at Cytochrome P450 2C19 was more than 50 µM in each case. In addition, the equilibrium dissociation constant (Kd) in data set [7] is 220 µM. The Papp in data set [8] is < 0.001 10^-6 cm/s. This compound yielded a solubility in data set [9] of more than 71.68 mg/mL. The PPB in [12] stood at 85.4%.
